Assay results taken from ChEMBL document CHEMBL3244365, “Synthesis of potential hypolipidemic agents. Reaction of substituted phenyl 2,3-epoxypropyl ethers with adenine, uracil, and thymine” (J Med Chem, 1978).
Values belong to the molecule of their own block, whether it stands above or below them. Activity calls are given as the source filed them. No cut-off for these calls is given here.

Assays:
[1] = system: Rattus norvegicus; assay: Hypolipidemic activity in Sprague-Dawley rat assessed as decrease in serum cholesterol at 10 mg/kg/day, po after 22 to 24 hrs by Liebermann-Burchard reaction (reference value: 100 +/- 8%); assay type: functional
How it was run: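 Male Sprague-Dawley rats were kept on rodent chow with water ad libitum. Compounds were suspended and homogenized in 1% CMC-water and given by oral intubation once daily at 11:00 a.m., with doses based on weekly body weights. Tail-vein blood was taken 22-24 h after dosing into nonheparinized microcapillary tubes and centrifuged 3 min. Serum cholesterol (mg %) was measured on duplicate 30-μl non-hemolyzed samples by a modified Liebermann-Burchard reaction.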

[2] = system: Rattus norvegicus; assay: Hypolipidemic activity in Sprague-Dawley rat assessed as change in liver triglyceride at 50 mg/kg, po qd for 1 week (reference value: 100 +/- 8.4%); conditions: 168 h
[3] = system: Rattus norvegicus; assay: Hypolipidemic activity in Sprague-Dawley rat assessed as inhibition of incorporation of [1,3-14C]glycerol in liver triglyceride at 50 mg/kg, po qd for 1 week (reference value: 100 +/- 8.4%); values are per cent of control; conditions: 168 h
[4] = species: Rattus norvegicus; assay: Inhibition of rat phosphatidate phosphohydrolase in liver microsomes assessed as reduction in enzyme activity at 2 mmol
[5] = system: Rattus norvegicus; assay: Hypolipidemic activity in Sprague-Dawley rat assessed as incorporation of [1,3-14C]glycerol in liver phospholipid at 10 mg/kg, po qd for 1 week (reference value: 100 +/- 8.3%); conditions: 168 h
[6] = system: Rattus norvegicus; assay: Hypolipidemic activity in Sprague-Dawley rat assessed as decrease in liver triglyceride at 10 mg/kg, po qd for 1 week (reference value: 100 +/- 8.4%); assay type: functional; conditions: 168 h
[7] = system: Rattus norvegicus; assay: Hypolipidemic activity in Sprague-Dawley rat assessed as inhibition of incorporation of [1,3-14C]glycerol in liver phospholipid at 50 mg/kg, po qd for 1 week (reference value: 100 +/- 8.3%); values are per cent of control; conditions: 168 h
[8] = system: Rattus norvegicus; assay: Toxicity in Sprague-Dawley rat assessed as change in food intake at 10 to 100 mg/kg, po; assay type: organism-based; design: dose 10-100 mg/kg, route oral; conditions: in vivo
How it was run: (§1)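 Male Sprague-Dawley rats received 10-100 mg/kg orally once daily for 7 days as a 1% CMC-water suspension. Body weight gain, food intake and deaths were monitored.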

[9] = system: Rattus norvegicus; assay: Hypolipidemic activity in Sprague-Dawley rat assessed as decrease in serum triglyceride at 50 mg/kg, po qd for 1 week (reference value: 100 +/- 5.3%); assay type: functional; conditions: 168 h
[10] = system: Liver microsome; assay: Hypolipidemic activity in rat liver microsomes assessed as inhibition of incorporation of [1,3-14C]glycerol 3-phosphate ino neutral lipid at 0.5 to 5 mM; assay type: functional
How it was run: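 Rat liver microsomes were incubated with sn-[1,3-14C]glycerol 3-phosphate in the presence of ATP, palmitate, CoA and Mg2+. Label incorporated into neutral lipid (diglyceride + triglyceride) was measured, and phosphatidic acid accumulation was also followed.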

[11] = system: Rattus norvegicus; assay: Hypolipidemic activity in Sprague-Dawley rat assessed as inhibition of incorporation of [1,3-14C]glycerol in liver triglyceride at 10 mg/kg, po qd for 1 week (reference value: 100 +/- 8.4%); values are per cent of control; conditions: 168 h
[12] = system: Rattus norvegicus; assay: Hypolipidemic activity in Sprague-Dawley rat assessed as liver triglyceride level at 100 mg/kg, po qd for 1 week (reference value: 100 +/- 8.4%); conditions: 168 h
[13] = system: Rattus norvegicus; assay: Hypolipidemic activity in Sprague-Dawley rat assessed as inhibition of incorporation of [1,3-14C]glycerol in liver triglyceride at 100 mg/kg, po qd for 1 week (reference value: 100 +/- 8.4%); values are per cent of control; conditions: 168 h
[14] = system: Rattus norvegicus; assay: Toxicity in Sprague-Dawley rat assessed as change in body weight at 10 to 100 mg/kg, po; assay type: organism-based; design: dose 10-100 mg/kg, route oral; conditions: in vivo; how it was run: as §1
[15] = system: Rattus norvegicus; assay: Hypolipidemic activity in Sprague-Dawley rat assessed as decrease in serum triglyceride at 10 mg/kg, po qd for 1 week (reference value: 100 +/- 5.3%); assay type: functional; conditions: 168 h
[16] = system: Rattus norvegicus; assay: Hypolipidemic activity in Sprague-Dawley rat assessed as decrease in serum triglyceride at 100 mg/kg, po qd for 1 week (reference value: 100 +/- 5.3%); assay type: functional; conditions: 168 h
[17] = system: Rattus norvegicus; assay: Hypolipidemic activity in Sprague-Dawley rat assessed as incorporation of [1,3-14C]glycerol in liver phospholipid at 100 mg/kg, po qd for 1 week (reference value: 100 +/- 8.3%); conditions: 168 h

SMILES: O=c1ccn(CC(O)COc2ccc(Cl)cc2)c(=O)[nH]1 (stereo unspecified)
level, % of control at 10 mg/kg/day [1]: 102%

SMILES: Cc1ccc(OCC(O)Cn2ccc(=O)[nH]c2=O)cc1 (stereo unspecified)
level, % of control at 10 mg/kg/day [1]: 89%

SMILES: Nc1ncnc2c1ncn2CC(O)COc1ccc(F)cc1 (stereo unspecified)
level, % of control at 10 mg/kg/day [1]: 86%

SMILES: Nc1ncnc2c1ncn2CC(O)CSc1ccc(Cl)cc1 (stereo unspecified)
level, % of control at 10 mg/kg/day [1]: 79%

SMILES: CC(C)(C)c1ccc(OCC(O)Cn2cnc3c(N)ncnc32)cc1 (stereo unspecified)
level, % of control at 10 mg/kg/day [1]: 110%

SMILES: Nc1ncnc2c1ncn2CC(O)COc1ccc(C(=O)c2ccccc2)cc1 (stereo unspecified)
level, % of control at 10 mg/kg/day [1]: 118%

SMILES: CC(=O)c1ccc(OCC(O)Cn2cnc3c(N)ncnc32)cc1 (stereo unspecified)
level, % of control at 10 mg/kg/day [1]: 99%

SMILES: Nc1ncnc2c1ncn2CC(O)COc1cccc(Cl)c1 (stereo unspecified)
level, % of control at 10 mg/kg/day [1]: 97%

SMILES: COc1ccc(OCC(O)Cn2ccc(=O)[nH]c2=O)cc1 (stereo unspecified)
level, % of control at 10 mg/kg/day [1]: 93%

SMILES: Nc1ncnc2c1ncn2CC(O)COc1ccc(Br)cc1 (stereo unspecified)
level, % of control at 10 mg/kg/day [1]: 96%

SMILES: Cc1cn(CC(O)COc2ccc(Cl)cc2)c(=O)[nH]c1=O (stereo unspecified)
level, % of control at 10 mg/kg/day [1]: 96%

SMILES: Nc1ncnc2c1ncn2CC(O)COc1ccccc1Cl (stereo unspecified)
level, % of control at 10 mg/kg/day [1]: 93%

SMILES: Cc1ccc(OCC(O)Cn2cc(C)c(=O)[nH]c2=O)cc1 (stereo unspecified)
level, % of control at 10 mg/kg/day [1]: 99%

SMILES: COc1ccc(OCC(O)Cn2cnc3c(N)ncnc32)cc1 (stereo unspecified)
level, % of control at 10 mg/kg/day [1]: 93%

inhibition [4]: 50%
SMILES: Nc1ncnc2c1ncn2CC(O)COc1ccc(Cl)cc1 (stereo unspecified)
level, % of control at 50 mg/kg [2]: 252% | level, % of control at 50 mg/kg [3]: 29% | level, % of control at 10 mg/kg [5]: 74.9% | level, % of control at 10 mg/kg [6]: 57.6% | level, % of control at 50 mg/kg [7]: 33.5% | level, % of control at 10 mg/kg/day [1]: 93% | Activity [8]: Non-toxic | level, % of control at 50 mg/kg [9]: 38.5% | inhibition [10]: Active | level, % of control at 10 mg/kg [11]: 36.7% | level, % of control at 100 mg/kg [12]: 345% | level, % of control at 100 mg/kg [13]: 31.8% | Activity [14]: Non-toxic | level, % of control at 10 mg/kg [15]: 73% | level, % of control at 100 mg/kg [16]: 40.3% | level, % of control at 100 mg/kg [17]: 36.7%
